Screens (PubChem BioAssay)
Only some compounds are listed: those with a hit (about 1.6% of all), similar ones and a draw of the others.
NR2E3 ag-1 – NR2E3 (human) agonism; Q9Y5X4; GST-NR2E3/biotin-RetCOR TR-FRET, 1536-well; inhibition of corepressor binding, % at 4.78 µM; 320,000 compounds, 0.12% hits;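 active means percent inhibition above the cutoff of mean plus 3 SD of all tested compounds, set per screening campaign, cut at about 20% in these data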
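Assay system: NR2E3–RetCOR corepressor complex. Quantity: 1.35 nM GST-NR2E3. Buffer or medium: pH 7.5 Tris-based buffer. Reagent: biotinylated RetCOR corepressor at 7 nM final. Schedule: 5 h at 4 °C. Detection: TR-FRET, emission read at 617 and 671 nm. Replicates: one well per compound, singlicate testing.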
NR2E3 ag-2 – human photoreceptor-specific nuclear receptor agonism; CHO-S Gal4-NCOR/VP16-NR2E3 two-hybrid, luciferase; inhibition of corepressor binding, % at 3.98 µM; 360,000 compounds, 0.35% hits; AID 602229;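 active means inhibition above the mean of all tested compounds plus 3 SD, cut at about 70% in these data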;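 further: higher means lower luciferase signal from less NR2E3 corepressor binding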
Rev-erbA mod – modulators of human Rev-erb alpha DNA binding; activity, % at 10 µM; 370,000 compounds, 0.79% hits; P20393; Rev-erbα–FITC-DNA binding, fluorescence polarization, 90 min;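 active means activity above about 14%, limit read from the data; passing the limit was not always enough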
VLA-4 inh – inhibition in a human VLA-4 binding assay; VLA-4 expressing cells, ligand binding flow cytometry; AID 2557; P13612; 330,000 compounds, 0.2% hits; inhibition, % (about 7 µM as worked out from the volumes in the protocol); in the data active means inhibition above about 50%
Target sequence (P13612 whole entry, looked up): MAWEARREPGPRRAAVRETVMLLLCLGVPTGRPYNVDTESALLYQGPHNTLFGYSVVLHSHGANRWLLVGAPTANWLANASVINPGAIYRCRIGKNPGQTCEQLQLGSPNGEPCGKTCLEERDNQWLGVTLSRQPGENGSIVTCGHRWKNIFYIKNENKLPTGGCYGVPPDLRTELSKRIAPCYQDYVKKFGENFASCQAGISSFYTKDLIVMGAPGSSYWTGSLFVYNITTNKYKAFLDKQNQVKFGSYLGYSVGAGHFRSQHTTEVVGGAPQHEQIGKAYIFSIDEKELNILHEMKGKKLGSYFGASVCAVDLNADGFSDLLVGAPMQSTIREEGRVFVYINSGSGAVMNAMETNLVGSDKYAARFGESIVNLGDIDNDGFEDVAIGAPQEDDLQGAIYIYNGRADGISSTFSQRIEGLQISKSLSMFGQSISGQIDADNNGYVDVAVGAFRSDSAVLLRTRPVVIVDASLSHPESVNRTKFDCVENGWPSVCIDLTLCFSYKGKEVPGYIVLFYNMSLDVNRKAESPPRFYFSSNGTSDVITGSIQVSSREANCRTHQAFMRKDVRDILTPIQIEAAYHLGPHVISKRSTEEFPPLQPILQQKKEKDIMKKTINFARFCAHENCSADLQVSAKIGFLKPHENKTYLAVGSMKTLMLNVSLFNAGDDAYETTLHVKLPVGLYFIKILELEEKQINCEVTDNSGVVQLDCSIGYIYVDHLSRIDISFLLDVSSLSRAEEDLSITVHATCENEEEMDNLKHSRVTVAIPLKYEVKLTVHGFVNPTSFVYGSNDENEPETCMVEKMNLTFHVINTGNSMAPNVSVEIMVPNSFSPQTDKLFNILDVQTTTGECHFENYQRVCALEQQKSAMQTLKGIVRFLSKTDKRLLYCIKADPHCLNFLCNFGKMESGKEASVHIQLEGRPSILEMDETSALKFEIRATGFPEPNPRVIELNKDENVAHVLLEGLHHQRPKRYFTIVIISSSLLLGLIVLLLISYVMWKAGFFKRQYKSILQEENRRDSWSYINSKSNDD
PG9 Ab binder – small molecules binding HIV-1 gp120 antibody PG9. TR-FRET gp120-PG9 antibody binding. inhibition, % at 6.7 µM. 360,000 compounds, 0.43% hits; in the data active means inhibition above about 8.5%
Rev-erbA confirm – confirmation of modulators of human Rev-erb alpha DNA binding; activation, % at 25 µM; AID 1259319; Rev-erb alpha FITC-DNA binding, fluorescence polarization, 90 min; 3,000 compounds, 61% hits; shares compounds with Rev-erbA mod;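 active means activation at or above a set limit, or at least 3 SD above the negative control mean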
RORg DNA counter – counter-screen for Rev-erb alpha modulators: RORgamma DNA binding. shares compounds with Rev-erbA mod. purified RORgamma protein-FITC-DNA binding, fluorescence polarization. IC50, µM. 910 compounds, 8% hits. AID 1259320;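 active means Compounds whose fitted half-maximal concentration for disrupting protein-DNA binding is below 10 micromolar; the record names Rev-erb in its text, so the target is in doubt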
Of the large screens only hits and unclear results are named; the others gave an inactive call (follow-up assays come after a bar, where shown).

Cc1cccc(NC(=O)Nc2cnccn2)c1C	Rev-erbA mod 18 | Rev-erbA confirm inactive
O=C(OCC(=O)N1CCCc2ccccc21)c1cc(Cl)ccc1O	Rev-erbA mod 24 | Rev-erbA confirm inactive
CCc1noc(C)c1C(=O)Nc1nc(-c2ccc(Cl)cc2Cl)c(C)s1	Rev-erbA mod 32 | Rev-erbA confirm 25
O=C(NCc1ccc(Cl)cc1)O[C@H]1CC[C@@]23CCCN2C(=O)CCC[C@H]3C1	none (no result: NR2E3 ag-1, NR2E3 ag-2, VLA-4 inh, PG9 Ab binder)
CCn1c(C)c(C2=CCN(S(=O)(=O)c3ccccc3)CC2)c2ccccc21	Rev-erbA mod 28 | Rev-erbA confirm 26
COc1ccc(N2CCN(c3oc(-c4ccc(OC)c(OC)c4)nc3C#N)CC2)cc1	Rev-erbA mod 58 | Rev-erbA confirm inactive
CCCCN1C(=O)/C(=C2/Sc3ccccc3N2C)S/C1=N\c1ncn[nH]1	Rev-erbA mod 72 | Rev-erbA confirm inactive
CO[C@H]1O[C@H](CNC(=O)N(CCCl)N=O)[C@@H](O)[C@H](O)[C@H]1O	none (no result: NR2E3 ag-1, NR2E3 ag-2, VLA-4 inh, PG9 Ab binder)
CCCCCn1c(C)c(CC(=O)Nc2ccc(Oc3cccnc3)c(C)c2)c2ccccc21	none (no result: NR2E3 ag-1, NR2E3 ag-2, VLA-4 inh)
C=Cc1c(C)/c2[n-]/c1=C\c1[n-]c(c(CC)c1C)/C=c1\[n-]c3c(c1C)C(=O)C(C(=O)O)C=3c1[n-]c(c(C)c1CCC(=O)O)\C=2.[Cu] (stereo not drawn)	none (no result: NR2E3 ag-1, NR2E3 ag-2, VLA-4 inh, PG9 Ab binder)
Cc1c(Cc2ccc3c(c2)OCO3)sc(NC(=O)c2ccc3ccccc3c2)c1C(N)=O	Rev-erbA mod 23 | Rev-erbA confirm inactive
CC(=O)Nc1c(Br)cc2c(c1Br)Cc1cc([N+](=O)[O-])ccc1-2	none (no result: NR2E3 ag-1, VLA-4 inh)
COc1ccc(C)c(NC(=O)[C@@H]2CCCN2S(=O)(=O)c2cccc3cccnc23)c1	none (no result: NR2E3 ag-1, NR2E3 ag-2, VLA-4 inh, PG9 Ab binder)
COCCCN1C(=O)[C@H](CC(=O)NCCCCc2ccccc2)[C@]2(C(=O)OC)CCCCC=C12	none (no result: NR2E3 ag-1, NR2E3 ag-2, VLA-4 inh, PG9 Ab binder)
COc1ccc(F)cc1CSc1nnnn1-c1ccc(O)cc1	none
CCn1c2ccccc2c2cc(C3C(C#N)=C(C)NC(C)=C3C#N)ccc21	Rev-erbA mod 102 | Rev-erbA confirm 63 | RORg DNA counter inactive
COc1cccc(-n2nnnc2SCC(=O)Nc2ccc3c(c2)OCCO3)c1	Rev-erbA mod 30 | Rev-erbA confirm 46 | RORg DNA counter inactive
O=C(COc1ncnc2c(Cl)cc(Cl)cc12)NC1CCCCCC1	Rev-erbA mod 30 | Rev-erbA confirm 32 | RORg DNA counter 1.3
COC(=O)c1ccccc1NC(=O)COC(=O)c1ccccc1N=Nc1ccc(N(C)C)cc1	Rev-erbA mod 26.1 | Rev-erbA confirm 29.3
O=C(OC12CCCN(C1)/C(=C/c1cccc(Cl)c1)C2)c1ccc(Cl)cc1 (stereo not drawn)	none (no result: NR2E3 ag-1, NR2E3 ag-2, VLA-4 inh, PG9 Ab binder)
CCn1c2ccccc2c2cc(C3C(C#N)=C(N)Oc4n[nH]c(COC)c43)ccc21 (stereo not drawn)	none
CCN1C(=O)[C@H]2[C@@H](c3ccc(-c4cccc(Cl)c4)c(OC)c3)N[C@@](Cc3ccccc3)(C(=O)OC)[C@H]2C1=O	none
Cc1sc(NC(=O)c2oc3ccccc3c2C)c(C#N)c1C	Rev-erbA mod 226 (no result: PG9 Ab binder) | Rev-erbA confirm 283
CC1CCCC(NC(=O)CSC2=Nc3ccccc3C3CC=NN23)C1C (stereo not drawn)	Rev-erbA mod 17 | Rev-erbA confirm inactive
O=C(Nc1ccc2oc(-c3ccccc3F)nc2c1)c1ccc2c(c1)OCCO2	Rev-erbA mod 15 | Rev-erbA confirm inactive
COc1cccc2cc(C(=O)NCc3ccc(Cl)cc3)c(=O)oc12	Rev-erbA mod 21 | Rev-erbA confirm inactive
COc1ccc(C(=O)Nc2ccc3[nH]c(-c4cccc(OC)c4)cc(=O)c3c2)cc1	Rev-erbA mod 51 | Rev-erbA confirm inactive
Cc1ccc(C(=O)Nc2ccc(C(F)(F)F)n(C)c2=O)cc1	Rev-erbA mod 28 | Rev-erbA confirm inactive
COCC1=C(C(=O)OC(C)OC(=O)OC(C)C)N2C(=O)[C@@H](NC(=O)/C(=N/OC)c3csc(N)n3)[C@H]2SC1 (stereo partly drawn)	none (no result: NR2E3 ag-1, NR2E3 ag-2, VLA-4 inh, PG9 Ab binder)
COc1ccccc1CNc1nc2cc(-c3ccccc3C)sc2c(=O)n1C	none (no result: NR2E3 ag-1, VLA-4 inh)
O=C(CCCCCNc1nc(=S)[nH]c2ccccc12)NCc1ccccc1Cl	Rev-erbA mod 49 (no result: NR2E3 ag-2) | Rev-erbA confirm inactive
O=C1NC(Cc2ccccc2)c2nc3ccc(Cl)cc3c(=O)n2-c2cc3ccccc3cc21 (stereo not drawn)	Rev-erbA mod 22 (no result: NR2E3 ag-1, VLA-4 inh) | Rev-erbA confirm inactive
O=C(COC(=O)c1ccc(Sc2ncn[nH]2)c([N+](=O)[O-])c1)Nc1ccc(Cl)c(Cl)c1	none (no result: NR2E3 ag-1, NR2E3 ag-2, VLA-4 inh, PG9 Ab binder)
COC(=O)c1ccc(COc2cccc3c2OC(C)(C)C3)cc1	none
CCCCCc1nc2c(c(=O)c3ccccc3n2C)c(=O)n1Cc1ccc(OC)cc1	Rev-erbA mod 67 | Rev-erbA confirm 34 | RORg DNA counter inactive
O=C(Nc1nnc(-c2ccccc2F)s1)C1CCN(S(=O)(=O)c2ccc(Cl)cc2)CC1	Rev-erbA mod 33 | Rev-erbA confirm inactive
COc1ccc(NC(=O)CSCC(=O)NC2(C)CCS(=O)(=O)C2)cc1 (stereo not drawn)	none
CC(=O)c1sc(NC(=O)c2ccco2)nc1-c1ccccc1	none (no result: Rev-erbA mod, PG9 Ab binder)
Cc1nn(C)cc1C1C(C#N)=C(N)N(c2ccc(F)c([N+](=O)[O-])c2)C2=C1C(=O)CCC2 (stereo not drawn)	none
CC(=O)OCC(=O)[C@@]1(O)CCC2C3CCC4=CC(=O)CC[C@]4(C)C3C(=O)C[C@@]21C (stereo partly drawn)	none (no result: NR2E3 ag-1, NR2E3 ag-2, VLA-4 inh, PG9 Ab binder)
c1ccc2c(c1)[nH]c1c(N3CCSCC3)ncnc12	none
CCN1/C(=C/c2ccc3cc(C)cc(C)c3[n+]2CC)Sc2cc(C)ccc21	NR2E3 ag-2 90.5, Rev-erbA mod 30.9 (no result: NR2E3 ag-1, VLA-4 inh) | Rev-erbA confirm 37.4 | RORg DNA counter inactive
Cc1ccc[n+](CC(=O)Nc2cc(C(F)(F)F)ccc2Cl)c1	none
CCCCCCN1CCS(=O)(=O)N(Cc2ccc(OC)cc2)C(C(=O)OC)C1 (stereo not drawn)	none (no result: NR2E3 ag-1, NR2E3 ag-2, VLA-4 inh, PG9 Ab binder)
COc1ccc(NC(=O)CSc2nc3ccccc3cc2Cc2ccccc2)cc1	Rev-erbA mod 27 | Rev-erbA confirm 22
CCc1ccc2n(-c3ccc(OC)cc3)c([S-])c(C(=O)Nc3cc(C)cc(C)c3)[n+]2c1	Rev-erbA mod 90 | Rev-erbA confirm 113 | RORg DNA counter inactive
COc1ccc(C(=O)Nc2ccc(C(F)(F)F)n(C)c2=O)cc1	Rev-erbA mod 47 | Rev-erbA confirm 32 | RORg DNA counter inactive
Cc1ccc(N(Cc2cc3cc(C)ccc3[nH]c2=O)C(=O)c2cccs2)cc1	Rev-erbA mod 48 | Rev-erbA confirm 79 | RORg DNA counter inactive
CCOc1ccc(S(=O)(=O)N2CCN(Cc3ccc4c(c3)OCO4)CC2)cc1C	none
C=CCSc1nc(N)c(C(=O)Nc2ccccc2OC)cc1C(=O)Nc1ccccc1	Rev-erbA mod 20 | Rev-erbA confirm inactive
Brc1ccc2[nH]c3c(N4CCc5ccccc5C4)ncnc3c2c1	none (no result: NR2E3 ag-2, Rev-erbA mod, PG9 Ab binder)
CN(Cc1nc2ccccc2c(=O)[nH]1)C(=O)c1cc(-c2ccc(Br)cc2)nc2ccccc12	Rev-erbA mod 36 (no result: NR2E3 ag-1, VLA-4 inh) | Rev-erbA confirm 23
Cc1ccc(N=Cc2c(O)c3ccccc3oc2=O)c(C)c1	Rev-erbA mod 46 | Rev-erbA confirm 25
COC(=O)[C@]12C[C@H](CC(=O)NCc3ccccc3)C(=O)N(Cc3ccc(Cl)cc3Cl)C1=C[C@H](C1CCCC1)O[C@@H]2C	none (no result: NR2E3 ag-1, NR2E3 ag-2, VLA-4 inh, PG9 Ab binder)
